# Measured values as given in ChEMBL document CHEMBL1806473, “Structure-based optimization of click-based histone deacetylase inhibitors” (Eur J Med Chem, 2011).
# Assays:
# SK-MEL-5 [1] = assay: Cytotoxicity against human SK-MEL-5 cells; type: cell-based
# NCI-H226 [2] = assay: Antiproliferative activity against human NCI-H226 cells by SRB assay; type: functional
# Summary of the method: (§1)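 Tested in the NCI in vitro human tumor cell line screen, run by the National Cancer Institute. Each compound was given at five concentrations (100, 10, 1.0, 0.1 and 0.01 μM). GI50 is the drug concentration that reduces growth of treated cells to half that of control cells during drug incubation, judged from the SRB signal.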
# TK-10 = assay: Antiproliferative activity against human TK10 cells by SRB assay; type: functional
# Summary of the method: (§2)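 Cell growth was tested in the NIH in vitro disease-oriented human tumor cell line screen, which NCI ran for these compounds. Compounds were tested at five concentrations (100, 10, 1.0, 0.1 and 0.01 μM), and growth was read by SRB signal. GI50 is the drug concentration that reduces growth of treated cells to half that of control cells during drug incubation.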
# HOP-62 = assay: Antiproliferative activity against human HOP62 cells by SRB assay; type: functional; summary of the method: as §1
# HOP-92 [3] = assay: Cytotoxicity against human HOP92 cells; type: cell-based
# CCRF-CEM = assay: Cytotoxicity against human CCRF-CEM cells; type: cell-based
# Malme-3M [4] = assay: Cytotoxicity against human MALME-3M cells; type: cell-based
# Summary of the method: (§3)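 Tested in the NCI in vitro disease-oriented human tumour cell line screen, with screening performed by NCI. Growth was read by SRB signal over the drug incubation period at five concentrations: 100, 10, 1.0, 0.1 and 0.01 μM. GI50 is the concentration that reduces growth of treated cells to half that of control cells.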
# SK-MEL-5 [5] = assay: Antiproliferative activity against human SK-MEL-5 cells by SRB assay; type: functional; summary of the method: as §1
# EKVX = assay: Cytotoxicity against human EKVX cells; type: cell-based; summary of the method: as §3
# SK-MEL-28 [6] = assay: Antiproliferative activity against human SK-MEL-28 cells by SRB assay; type: functional; summary of the method: as §1
# NCI-H460 [7] = assay: Antiproliferative activity against human NCI-H460 cells by SRB assay; type: functional; summary of the method: as §1
# SNB-75 [8] = assay: Cytotoxicity against human SNB75 cells; type: cell-based
# Summary of the method: (§4)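 Screened by NCI in its in vitro disease-oriented human tumour cell line panel. Compounds tested at five concentrations (100, 10, 1.0, 0.1 and 0.01 μM). Growth read by sulforhodamine B (SRB) signal. GI50 is the concentration reducing growth of treated cells to half that of control cells during the drug incubation.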
# HOP-92 [9] = assay: Antiproliferative activity against human HOP92 cells by SRB assay; type: functional; summary of the method: as §1
# SW-620 = assay: Cytotoxicity against human SW620 cells; type: cell-based; summary of the method: as §4
# NCI-H322M = assay: Antiproliferative activity against human NCI-H322M cells by SRB assay; type: functional; summary of the method: as §1
# T47D = assay: Antiproliferative activity against human T47D cells by SRB assay; type: functional; summary of the method: as §2
# HL-60(TB) = assay: Antiproliferative activity against human HL-60(TB) cells by SRB assay; type: functional; summary of the method: as §3
# UO-31 [10] = assay: Antiproliferative activity against human UO31 cells by SRB assay; type: functional; summary of the method: as §2
# SNB-19 = assay: Cytotoxicity against human SNB19 cells; type: cell-based; summary of the method: as §4
# HCT-116 = assay: Cytotoxicity against human HCT116 cells; type: cell-based; summary of the method: as §3
# SK-MEL-2 [11] = assay: Cytotoxicity against human SK-MEL-2 cells; type: cell-based; summary of the method: as §3
# NCI-H23 = assay: Antiproliferative activity against human NCI-H23 cells by SRB assay; type: functional; summary of the method: as §1
# PC-3 = assay: Cytotoxicity against human PC3 cells; type: cell-based
# COLO 205 = assay: Cytotoxicity against human COLO205 cells; type: cell-based; summary of the method: as §3
# A498 = assay: Cytotoxicity against human A498 cells; type: cell-based
# SF-268 = assay: Cytotoxicity against human SF268 cells; type: cell-based; summary of the method: as §3
# NCI-H522 = assay: Antiproliferative activity against human NCI-H522 cells by SRB assay; type: functional; summary of the method: as §1
# UO-31 [12] = assay: Cytotoxicity against human UO31 cells; type: cell-based; summary of the method: as §4
# SF-295 [13] = assay: Antiproliferative activity against human SF295 cells by SRB assay; type: functional; summary of the method: as §1
# HT-29 = assay: Antiproliferative activity against human HT-29 cells by SRB assay; type: functional; summary of the method: as §1
# HCT-15 = assay: Cytotoxicity against human HCT15 cells; type: cell-based; summary of the method: as §3
# OVCAR-4 = assay: Cytotoxicity against human OVCAR4 cells; type: cell-based
# Malme-3M [14] = assay: Antiproliferative activity against human MALME-3M cells by SRB assay; type: functional; summary of the method: as §1
# LOX IMVI [15] = assay: Antiproliferative activity against human LOXIMVI cells by SRB assay; type: functional; summary of the method: as §1
# MCF7 = assay: Cytotoxicity against human MCF7 cells; type: cell-based
# SK-MEL-2 [16] = assay: Antiproliferative activity against human SK-MEL-2 cells by SRB assay; type: functional; summary of the method: as §1
# NCI-H460 [17] = assay: Cytotoxicity against human NCI-H460 cells; type: cell-based
# KM12 = assay: Antiproliferative activity against human KM12 cells by SRB assay; type: functional; summary of the method: as §1
# MDA-MB-435 = assay: Cytotoxicity against human MDA-MB-435 cells; type: cell-based
# UACC-257 [18] = assay: Cytotoxicity against human UACC257 cells; type: cell-based; summary of the method: as §4
# OVCAR-3 = assay: Cytotoxicity against human OVCAR3 cells; type: cell-based; summary of the method: as §3
# SK-OV-3 [19] = assay: Antiproliferative activity against human SKOV3 cells by SRB assay; type: functional; summary of the method: as §1
# SNB-75 [20] = assay: Antiproliferative activity against human SNB75 cells by SRB assay; type: functional; summary of the method: as §2
# LOX IMVI [21] = assay: Cytotoxicity against human LOXIMVI cells; type: cell-based
# BT-549 [22] = assay: Cytotoxicity against human BT549 cells; type: cell-based
# BT-549 [23] = assay: Antiproliferative activity against human BT549 cells by SRB assay; type: functional; summary of the method: as §1
# SF-295 [24] = assay: Cytotoxicity against human SF295 cells; type: cell-based; summary of the method: as §3
# UACC-257 [25] = assay: Antiproliferative activity against human UACC257 cells by SRB assay; type: functional; summary of the method: as §2
# NCI-H226 [26] = assay: Cytotoxicity against human NCI-H226 cells; type: cell-based
# SK-MEL-28 [27] = assay: Cytotoxicity against human SK-MEL-28 cells; type: cell-based
# CAKI-1 = assay: Cytotoxicity against human Caki1 cells; type: cell-based
# Histone deacetylase = assay: Inhibition of HDAC in human HeLa cells using Ac-Arg-Gly-Lys(Ac)-AMC as fluorescent substrate after 20 mins by fluorescence assay; type: cell-based
# ACHN = assay: Cytotoxicity against human ACHN cells; type: cell-based
# DU-145 = assay: Cytotoxicity against human DU145 cells; type: cell-based; summary of the method: as §3
# SR = assay: Antiproliferative activity against human SR cells by SRB assay; type: functional; summary of the method: as §2
# OVCAR-8 = assay: Antiproliferative activity against human OVCAR8 cells by SRB assay; type: functional; summary of the method: as §1
# SK-OV-3 [28] = assay: Cytotoxicity against human SKOV3 cells; type: cell-based
# RXF 393 = assay: Antiproliferative activity against human RXF393 cells by SRB assay; type: functional; summary of the method: as §1
# A549 = assay: Antiproliferative activity against human A549 cells by SRB assay; type: functional; summary of the method: as §1
# SF-539 = assay: Cytotoxicity against human SF539 cells; type: cell-based; summary of the method: as §3
structure (smiles),measurement,setting,value
CC(C)C(/C=C/c1ccccc1)n1cc(/C=C/C(=O)NO)nn1 (stereo not given),LC50,SK-MEL-5 [1],5170 nM
same,GI50,NCI-H226 [2],2380 nM
same,GI50,TK-10,531 nM
same,GI50,HOP-62,1240 nM
same,LC50,HOP-92 [3],22100 nM
same,LC50,CCRF-CEM,> 100000 nM
same,LC50,Malme-3M [4],68400 nM
same,GI50,SK-MEL-5 [5],730 nM
same,LC50,EKVX,> 100000 nM
same,GI50,SK-MEL-28 [6],1590 nM
same,GI50,NCI-H460 [7],761 nM
same,LC50,SNB-75 [8],38300 nM
same,GI50,HOP-92 [9],1730 nM
same,LC50,SW-620,9220 nM
same,GI50,NCI-H322M,1360 nM
same,GI50,T47D,1240 nM
same,GI50,HL-60(TB),728 nM
same,GI50,UO-31 [10],1480 nM
same,LC50,SNB-19,66600 nM
same,LC50,HCT-116,3850 nM
same,LC50,SK-MEL-2 [11],> 100000 nM
same,GI50,NCI-H23,1640 nM
same,LC50,PC-3,46500 nM
same,LC50,COLO 205,6100 nM
same,LC50,A498,8630 nM
same,LC50,SF-268,29700 nM
same,GI50,NCI-H522,582 nM
same,LC50,UO-31 [12],40900 nM
same,GI50,SF-295 [13],1470 nM
same,GI50,HT-29,827 nM
same,LC50,HCT-15,> 100000 nM
same,LC50,OVCAR-4,71400 nM
same,GI50,Malme-3M [14],311 nM
same,GI50,LOX IMVI [15],1180 nM
same,LC50,MCF7,> 100000 nM
same,GI50,SK-MEL-2 [16],1520 nM
same,LC50,NCI-H460 [17],42900 nM
same,GI50,KM12,1220 nM
same,LC50,MDA-MB-435,31600 nM
same,LC50,UACC-257 [18],88300 nM
same,LC50,OVCAR-3,22100 nM
same,GI50,SK-OV-3 [19],1490 nM
same,GI50,SNB-75 [20],1820 nM
same,LC50,LOX IMVI [21],5470 nM
same,LC50,BT-549 [22],> 100000 nM
same,GI50,BT-549 [23],3280 nM
same,LC50,SF-295 [24],58300 nM
same,GI50,UACC-257 [25],3120 nM
same,LC50,NCI-H226 [26],40100 nM
same,LC50,SK-MEL-28 [27],44900 nM
same,LC50,CAKI-1,6300 nM
same,IC50,Histone deacetylase,22 nM
same,LC50,ACHN,71100 nM
same,LC50,DU-145,> 100000 nM
same,GI50,SR,213 nM
same,GI50,OVCAR-8,816 nM
same,LC50,SK-OV-3 [28],27800 nM
same,GI50,RXF 393,1190 nM
same,GI50,A549,1330 nM
same,LC50,SF-539,8210 nM
